This passage reports Activity and MIC results from ChEMBL document CHEMBL2146415, “Antibacterial activities of Groebke-Blackburn-Bienaymé-derived imidazo[1,2-a]pyridin-3-amines” (Bioorg Med Chem, 2012).

Test [1] has as its target T1, Toll-like receptor 7 (Homo sapiens) (UniProt Q9NYK1).
T1 sequence (whole entry): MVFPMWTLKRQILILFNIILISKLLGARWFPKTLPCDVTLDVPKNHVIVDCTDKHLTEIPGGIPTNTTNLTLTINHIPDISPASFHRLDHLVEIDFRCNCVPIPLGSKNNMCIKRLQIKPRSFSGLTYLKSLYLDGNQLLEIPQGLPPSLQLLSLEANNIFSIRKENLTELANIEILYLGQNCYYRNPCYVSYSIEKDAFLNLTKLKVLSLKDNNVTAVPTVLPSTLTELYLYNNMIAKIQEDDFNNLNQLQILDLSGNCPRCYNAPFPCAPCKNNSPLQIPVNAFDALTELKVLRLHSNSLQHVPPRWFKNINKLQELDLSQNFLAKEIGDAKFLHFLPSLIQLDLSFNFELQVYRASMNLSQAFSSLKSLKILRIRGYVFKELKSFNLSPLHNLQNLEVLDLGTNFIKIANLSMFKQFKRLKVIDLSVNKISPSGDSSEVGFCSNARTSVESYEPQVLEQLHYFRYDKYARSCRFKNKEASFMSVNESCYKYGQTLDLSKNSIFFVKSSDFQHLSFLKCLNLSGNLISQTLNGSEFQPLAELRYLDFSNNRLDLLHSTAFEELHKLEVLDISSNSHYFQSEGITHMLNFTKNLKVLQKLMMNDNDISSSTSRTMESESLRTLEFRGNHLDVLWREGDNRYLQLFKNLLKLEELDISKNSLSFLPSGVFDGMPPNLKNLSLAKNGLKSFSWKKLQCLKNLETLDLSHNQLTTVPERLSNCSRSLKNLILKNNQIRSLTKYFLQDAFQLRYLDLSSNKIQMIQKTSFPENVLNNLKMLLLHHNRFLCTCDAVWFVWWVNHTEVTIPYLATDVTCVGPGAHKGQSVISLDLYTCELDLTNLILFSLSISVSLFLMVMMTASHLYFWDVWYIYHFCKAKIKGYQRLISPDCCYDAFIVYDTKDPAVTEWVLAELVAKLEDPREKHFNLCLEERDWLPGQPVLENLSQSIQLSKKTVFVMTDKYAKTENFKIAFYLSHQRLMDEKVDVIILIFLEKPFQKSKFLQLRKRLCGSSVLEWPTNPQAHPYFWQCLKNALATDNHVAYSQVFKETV
Description: Antagonist activity at TLR7 expressed in HEK293 cells co-transfected with NF-kappaB/sAP gene assessed as inhibition of gardiquimod-induced NF-kappaB activation up to 250 uM by reporter gene assay. Format: functional, cell-based.

Test [2] concerns the target T1, Toll-like receptor 7 (Homo sapiens). Description: Agonist activity at human TLR7 expressed in HEK293 cells co-transfected with NF-kappaB/sAP gene assessed as induction of NF-kappaB activation up to 250 uM by reporter gene assay. Format: functional, cell-based. A general note: Reporter assays use an easily measured gene product as a stand-in for the process of interest.

The test system of test [3] is Staphylococcus aureus. Description: Bacteriostatic activity against wild type Staphylococcus aureus ATCC 13709 at 100 ug/mL by CLSI broth microdilution method. The test is classed as functional, organism-based. A general note: In broth dilution the organism is exposed to a series of concentrations in liquid medium.
The subject of test [4] is Staphylococcus aureus. Description: Bacteriostatic activity against wild type Staphylococcus aureus ATCC 13709 by CLSI broth microdilution method. Format: functional. Put shortly:
(§1)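 MIC was determined by CLSI broth microdilution in non-cation-supplemented Mueller-Hinton broth, using OD600 0.5 cultures diluted 10-fold and 2-fold compound dilutions, overnight at 37°C, A600 read-out.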

For test [5], the system named is Staphylococcus aureus. Kind of test: Bacteriostatic activity against methicillin resistant Staphylococcus aureus ATCC 33591 by CLSI broth microdilution method. The test is classed as functional.
Test [6] deals with Staphylococcus aureus. Description: Bactericidal activity against methicillin resistant Staphylococcus aureus ATCC 33591 by broth microdilution method. Format: functional, organism-based. The method in brief: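 MBC by microdilution subculture: 0.5 μL from each well of the parent MIC plate (MRSA ATCC 33591) diluted into 80 μL fresh Mueller-Hinton broth, incubated overnight at 37°C, absorbance read at 600 nm.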

For a further test, the system named is Streptococcus pyogenes. Description: Bacteriostatic activity against Streptococcus pyogenes clinical isolate by CLSI broth microdilution method. The test is classed as functional. Put shortly: as §1

Structures are written as SMILES. In brackets after ≈: the same amount, converted by molar mass. Activity calls are given as the source filed them.

For `c1ccc(CNc2c(-c3ccccc3)nc3ccccn23)cc1`, the outcome (in test [1]; in test [2]; with Staphylococcus aureus [3]) was inactive.
As a reminder, the MIC is the smallest concentration in the dilution series that meets the test's criterion for growth inhibition. Read a high MIC as weaker potency. `CCCCNc1c(-c2c3ccccc3cc3ccccc23)nc2ccccn12`: the MIC in the test on Staphylococcus aureus [4] was 3.91 µg/mL (≈ 10.7 µM); with Staphylococcus aureus [5], 7.81 µg/mL (≈ 21.4 µM).
On to `CCCCCNc1c(-c2c3ccccc3cc3ccccc23)nc2ccccn12`, for which the MIC amounted to 3.91 µg/mL (≈ 10.3 µM) with Staphylococcus aureus [4] and 7.81 µg/mL (≈ 20.6 µM) with Staphylococcus aureus [5].
On to `CC(C)(C)Nc1c(-c2ccccc2)nc2cnccn12`, for which the outcome (in test [1]; in test [2]; with Staphylococcus aureus [3]) was inactive.
For `CC(C)(C)Nc1c(-c2cccc3ccccc23)nc2cnccn12`, the result (in test [1]; in test [2]; in the test with Staphylococcus aureus [3]) was inactive.
`CC(C)(C)Nc1c(-c2c3ccccc3cc3ccccc23)nc2ccc(Br)cn12`: 15.6 µg/mL (≈ 35.2 µM) was the least that counted as inhibitory against Staphylococcus aureus [4] (MIC).
In the case of `c1ccc(CNc2c(Cc3ccccc3)nc3ccccn23)cc1`, the outcome (in test [1]; in test [2]; in the test with Staphylococcus aureus [3]) was inactive.
As for `CC(C)(C)Nc1c(-c2c3ccccc3c(Cl)c3ccccc23)nc2ccccn12`, in the test on Staphylococcus aureus [4], the MIC came out at 7.81 µg/mL (≈ 19.5 µM).
Same read-out and setting: the result for `CC(C)(C)CC(C)(C)Nc1c(-c2cc3ccccc3c3ccccc23)nc2ccccn12` reads 7.81 µg/mL (≈ 18.5 µM).
Consider `c1ccc(CNc2c(-c3cccc4ccccc34)nc3cnccn23)cc1`, for which the result (in test [1]; in test [2]; in the test on Staphylococcus aureus [3]) was inactive.
In the case of `CC(C)(C)CC(C)(C)Nc1c(-c2ccc(-c3ccccc3)cc2)nc2ccccn12`, in the test on Staphylococcus aureus [3], the outcome was inactive.
`Nc1c(-c2c3ccccc3cc3ccccc23)nc2ccccn12`: the result with Staphylococcus aureus [3] was inactive.
Regarding `Nc1cccn2c(NC3CCCCC3)c(-c3c4ccccc4cc4ccccc34)nc12`, in the test with Staphylococcus aureus [4], the MIC was determined as 15.6 µg/mL (≈ 38.4 µM).
With `CC(C)(C)Nc1c(Cc2ccccc2)nc2ccccn12`, the outcome (in test [1]; in test [2]; with Staphylococcus aureus [3]) was inactive.
As to `c1ccc2c(-c3nc4ccccn4c3NC34CC5CC(CC(C5)C3)C4)c3ccccc3cc2c1`, inhibition of growth against Staphylococcus aureus [4] (MIC) required 15.6 µg/mL (≈ 35.2 µM).
On to `CC(C)(C)CC(C)(C)Nc1c(-c2c3ccccc3cc3ccccc23)nc2ccccn12`, for which the MIC in the test on Staphylococcus aureus [4] and in the test on Staphylococcus aureus [5] was 3.91 µg/mL (≈ 9.27 µM) in each case. In the test with Staphylococcus aureus [6], the outcome was inactive.
Take `c1ccc2c(-c3nc4cnccn4c3NC3CCCCC3)cccc2c1`: the outcome (in test [1]; in test [2]; in the test with Staphylococcus aureus [3]) was inactive.
Consider `c1ccc(CNc2c(-c3cccc4ccccc34)nc3ccccn23)cc1`, for which the result in test [1] and in test [2] was inactive. For the same compound, in the test on Staphylococcus aureus [4], the MIC came out at 15.6 µg/mL (≈ 44.7 µM).
Consider `COc1ccc(Nc2c(-c3c4ccccc4cc4ccccc34)nc3ccccn23)cc1`, for which the result in the test with Staphylococcus aureus [3] was inactive.
In the case of `c1ccc(Cc2nc3ccccn3c2NC2CCCCC2)cc1`, the outcome (in test [1]; in test [2]; with Staphylococcus aureus [3]) was inactive.
For `CC(C)(C)Nc1c(-c2c3ccccc3cc3ccccc23)nc2ccc(NCCCCCCCCN)cn12`, the minimal inhibitory concentration (MIC) against Staphylococcus aureus [4] came to 3.91 µg/mL (≈ 7.7 µM); in the test with Staphylococcus aureus [5], 7.81 µg/mL (≈ 15.4 µM).
`c1ccc(CNc2c(-c3c4ccccc4cc4ccccc34)nc3ccccn23)cc1`: the result (in test [1]; in test [2]; with Staphylococcus aureus [3]) was inactive.
Take `c1ccc(-c2nc3ccccn3c2NC2CCCCC2)cc1`: the outcome (in test [1]; in test [2]; in the test on Staphylococcus aureus [3]) was inactive.
On to `CC(C)(C)CC(C)(C)Nc1c(-c2c3ccccc3cc3ccccc23)nc2ccc(Br)cn12`, for which it took 15.6 µg/mL (≈ 31.2 µM) to inhibit growth in the test with Staphylococcus aureus [4] (MIC).
Consider `Clc1nccn2c(NC3CCCCC3)c(-c3c4ccccc4cc4ccccc34)nc12`, for which the outcome with Staphylococcus aureus [3] was inactive.
In the test with Staphylococcus aureus [4], `C[Si](C)(C)CNc1c(-c2c3ccccc3cc3ccccc23)nc2ccccn12` gave an MIC of 15.6 µg/mL (≈ 39.5 µM).
Consider `c1ccc(CNc2c(-c3c4ccccc4cc4ccccc34)nc3cnccn23)cc1`, for which the result (in test [1]; in test [2]; in the test on Staphylococcus aureus [3]) was inactive.
Consider `Cc1cccc(Cl)c1Nc1c(-c2c3ccccc3cc3ccccc23)nc2ccccn12`, for which the outcome with Staphylococcus aureus [3] was inactive.
For the compound `CC(C)(C)CC(C)(C)Nc1c(-c2cc3cccc4ccc5cccc2c5c43)nc2ccccn12`, in the test on Staphylococcus aureus [4], the minimal inhibitory concentration (MIC) was found to be 15.6 µg/mL (≈ 35.1 µM).
On the same count and under the same terms, the result for `CCCCCCCCN(CCCCCCCC)c1c(-c2c3ccccc3cc3ccccc23)nc2ccccn12` reads 31.2 µg/mL (≈ 58.5 µM).
As to `c1ccc(Cc2nc3cnccn3c2NC2CCCCC2)cc1`, the outcome (in test [1]; in test [2]; in the test with Staphylococcus aureus [3]) was inactive.
Consider `c1ccc(-c2nc3cnccn3c2NC2CCCCC2)cc1`, for which the outcome (in test [1]; in test [2]; in the test with Staphylococcus aureus [3]) was inactive.
On to `c1ccc(CNc2c(-c3ccccc3)nc3cnccn23)cc1`, for which the outcome (in test [1]; in test [2]; with Staphylococcus aureus [3]) was inactive.
`CN(C)CCCNc1ccc2nc(-c3c4ccccc4cc4ccccc34)c(NC(C)(C)CC(C)(C)C)n2c1` yielded an MIC in the test on Staphylococcus aureus [4] of 3.91 µg/mL (≈ 7.49 µM).
As to `c1ccc2c(-c3nc4cnccn4c3NC3CCCCC3)c3ccccc3cc2c1`, the result in test [1] and in test [2] was inactive. This compound also returned an MIC in the test on Staphylococcus aureus [4] of 7.81 µg/mL (≈ 19.9 µM).
In turn, `CCCCCCCCNc1c(-c2c3ccccc3cc3ccccc23)nc2ccccn12` registered an MIC in the test on Staphylococcus aureus [4] of 7.81 µg/mL (≈ 18.5 µM).
As to `CC(C)(C)Nc1c(Cc2ccccc2)nc2cnccn12`, the result (in test [1]; in test [2]; in the test on Staphylococcus aureus [3]) was inactive.
The compound `CN(C)CCCNc1c2ccccc2c(-c2nc3ccccn3c2NC(C)(C)CC(C)(C)C)c2ccccc12` yielded an MIC against Staphylococcus aureus [4] of 3.91 µg/mL (≈ 7.49 µM).
Consider `c1ccc(CNc2c(Cc3ccccc3)nc3cnccn23)cc1`, for which the result (in test [1]; in test [2]; with Staphylococcus aureus [3]) was inactive.
The compound `c1ccc2c(-c3nc4ncccn4c3NC3CCCCC3)c3ccccc3cc2c1` returned an MIC with Staphylococcus aureus [4] of 15.6 µg/mL (≈ 39.8 µM).
In the case of `CC(C)Nc1c(-c2c3ccccc3cc3ccccc23)nc2ccccn12`, the MIC with Staphylococcus aureus [4] and against Staphylococcus aureus [5] was 15.6 µg/mL (≈ 44.4 µM) in each case.
As to `CC(C)(C)CC(C)(C)Nc1c(-c2c3ccccc3c(Cl)c3ccccc23)nc2ccccn12`, in the test on Staphylococcus aureus [4], the MIC came out at 7.81 µg/mL (≈ 17.1 µM).
Regarding `CCCC(C)Nc1c(-c2c3ccccc3cc3ccccc23)nc2ccccn12` (stereo unspecified), the MIC with Staphylococcus aureus [4] amounted to 7.81 µg/mL (≈ 20.6 µM); against Staphylococcus aureus [5], 3.91 µg/mL (≈ 10.3 µM).
`O=C(Nc1c(-c2c3ccccc3cc3ccccc23)nc2ccccn12)C(F)(F)F` displayed an MIC against Staphylococcus aureus [4] of 62.5 µg/mL (≈ 154 µM).
As for `c1ccc2c(-c3nc4ccccn4c3NC3CCCCC3)cccc2c1`, the outcome in test [1] and in test [2] was inactive. Further, the MIC with Staphylococcus aureus [4] stood at 7.81 µg/mL (≈ 22.9 µM); in the test on Staphylococcus aureus [5], 15.6 µg/mL (≈ 45.7 µM).
With `CC(C)(C)Nc1c(-c2c3ccccc3c(NCCCCCCCCN)c3ccccc23)nc2ccccn12`, the results for the MIC with Staphylococcus aureus [4] and against Staphylococcus aureus [5] were 7.81 µg/mL (≈ 15.4 µM) and 15.6 µg/mL (≈ 30.8 µM), respectively.
Take `CC(C)(C)Nc1c(-c2c3ccccc3cc3ccccc23)nc2cnccn12`: the outcome (in test [1]; in test [2]; in the test on Staphylococcus aureus [3]) was inactive.
For the compound `CC(C)(C)Nc1c(-c2cccc3ccccc23)nc2ccccn12`, the MIC was below 10 µg/mL in the test on Streptococcus pyogenes, 62.5 µg/mL (≈ 198 µM) in the test on Staphylococcus aureus [4] and 31.2 µg/mL (≈ 99.1 µM) against Staphylococcus aureus [5]. The result in test [1] and in test [2] was inactive.
